Data reported in ChEMBL document CHEMBL1125645, “Specific bradycardic agents. 2. Heteroaromatic modifications in the side chain of specific bradycardic benzazepinones: chemistry, pharmacology, and structure-activity relationships” (1991).
The source made the active and inactive calls. The calls are words filed in the database; no cut-off is given here.

Experiments:
Rattus norvegicus [1] = assay: Bradycardic activity was evaluated in an anesthetized rat model as percent heart rate(beats/min) reduction 20 min after iv injection of 5 mg/kg; assay type: functional
In short: (§1)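 Male Chbb:THOM rats, 200-250 g, anesthetized with pentobarbital sodium 50 mg/kg ip, with the trachea cannulated and artificial respiration given. Heart rate was recorded continuously by an ECG-triggered beat-to-beat tachograph before and at 5 and 20 min after a single iv injection of 5 mg/kg. Values are % change from pre-dose, reported ± SEM.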

Rattus norvegicus [2] = assay: Bradycardic activity was evaluated in an anesthetized rat model as percent heart rate(beats/min) reduction 5 min after iv injection of 5 mg/kg; assay type: functional; in short: as §1
Rattus norvegicus [3] = assay: Hypotensive activity was evaluated in an anesthetized rat model as percent mean aortic blood pressure(mm hg) reduction 5 min after iv injection of 5 mg/kg of the compound; NA=Not active; assay type: functional, organism-based; design: dose 5 mg/kg; settings: Artery
In short: (§2)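 In pentobarbital-anesthetized (50 mg/kg ip), artificially ventilated male Chbb:THOM rats (200-250 g), mean aortic pressure was measured through a carotid artery cannula connected to an electromechanical transducer. Readings were taken before and 5 min after 5 mg/kg iv. Values are % change from baseline, ± SEM.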

Rattus norvegicus [4] = organism: Rattus norvegicus; assay: Delta HR ratio measured as the ratio of delta HR(20 min)/delta HR (5 min); assay type: functional
In short: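 Duration-of-action index: the % heart-rate reduction at 20 min divided by that at 5 min after 5 mg/kg iv. Rats were male Chbb:THOM, pentobarbital-anesthetized and ventilated, with heart rate taken from an ECG-triggered tachograph.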

Rattus norvegicus [5] = assay: Hypotensive activity was evaluated in an anesthetized rat model as percent mean aortic blood pressure(mm hg) reduction 5 min after iv injection of 5 mg/kg; assay type: functional, Artery; in short: as §2
Rattus norvegicus [6] = organism: Rattus norvegicus; assay: Ratio of heart rate reduction to mean arterial blood pressure reduction; assay type: functional
In short: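 Selectivity parameter S: the % heart-rate reduction divided by the % mean arterial pressure reduction, both read 5 min after 5 mg/kg iv in anesthetized, ventilated male Chbb:THOM rats. Heart rate came from an ECG-triggered tachograph and pressure from a carotid cannula.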

Rattus norvegicus [7] = assay: Bradycardic activity was evaluated in an anesthetized rat model as percent heart rate(beats/min) reduction 20 min after iv injection of 5 mg/kg of the compound; NA=Not active; assay type: functional, organism-based; design: dose 5 mg/kg; in short: as §1
Rattus norvegicus [8] = assay: Bradycardic activity was evaluated in an anesthetized rat model as percent heart rate(beats/min) reduction 5 min after iv injection of 5 mg/kg of the compound; NA=Not active; assay type: functional, organism-based; design: dose 5 mg/kg; in short: as §1

Structure (SMILES) | Delta HR (Rattus norvegicus [1]) [%] | Delta HR (Rattus norvegicus [2]) [%] | Delta MAP (Rattus norvegicus [3]) | Ratio (Rattus norvegicus [4]) | Delta MAP (Rattus norvegicus [5]) [%] | Selectivity (Rattus norvegicus [6]) | Delta HR (Rattus norvegicus [7]) | Delta HR (Rattus norvegicus [8])
COc1cc2c(cc1OC)CC(=O)N(CCCN(C)CCn1cnc3ccccc31)CC2 | -15 | -10 | inactive | 1.5 | – | – | – | –
COc1cc2c(cc1OC)CC(=O)N(CCCN(C)CCc1c[nH]c3ccc(OCc4ccccc4)cc13)CC2 | -46 | -49 | – | 0.93 | -45 | 1.1 | – | –
COc1cc2c(cc1OC)CC(=O)N(CCCN(C)CCc1csc3ccc(C)cc13)CC2 | -38 | -51 | – | 0.75 | -36 | 1.4 | – | –
COc1cc2c(cc1OC)CC(=O)N(CCCN(C)CCc1csc3cc(OS(C)(=O)=O)ccc13)CC2 | -40 | -50 | – | 0.8 | -21 | 2.4 | – | –
COc1cc2c(cc1OC)CC(=O)N(CCCN(C)CCc1csc3c1CCCC3)CC2 | -55 | -69 | – | 0.8 | -43 | 1.6 | – | –
COc1cc2c(cc1OC)CC(=O)N(CCCN(C)CCCCCCc1cccs1)CC2 | -21 | -53 | – | 0.4 | -26 | 2 | – | –
COc1cc2c(cc1OC)CC(=O)N(CCCN(C)CCc1ccsc1)CC2 | -19 | -24 | inactive | 0.79 | – | – | – | –
COc1cc2c(cc1OC)CC(=O)N(CCCN(C)CCCc1ccco1)CC2 | -18 | -19 | – | 0.95 | -61 | 0.31 | – | –
COc1cc2c(cc1OC)CC(=O)N(CCCN(C)Cc1c(C)noc1C)CC2 | -14 | -5 | inactive | 2.8 | – | – | – | –
COc1cc2c(cc1OC)CC(=O)N(CCCN(C)CCc1cncc3cc(OC)c(OC)cc13)CC2 | -5 | -5 | inactive | 1 | – | – | – | –
COc1cc2c(cc1OC)CC(=O)N(CCCN(C)CCc1csc3ccccc13)CC2 | -51 | -66 | – | 0.78 | -55 | 1.2 | – | –
COc1cc2c(cc1OC)CC(=O)N(CCCN(C)CCn1ccnc1)CC2 | – | – | inactive | – | – | – | inactive | inactive
COc1cc2c(cc1OC)CC(=O)N(CCCN(C)CCc1ccco1)CC2 | -11 | -12 | – | 0.92 | -52 | 0.23 | – | –
COc1cc2c(cc1OC)CC(=O)N(CCCN(C)CCc1csc3cccc(OC)c13)CC2 | -24 | -34 | – | 0.72 | -21 | 1.6 | – | –
COc1cc2c(cc1OC)CC(=O)N(CCCN(C)CCc1ccncc1)CC2 | -21 | -10 | inactive | 2.1 | – | – | – | –
COc1cc2c(cc1OC)CC(=O)N(CCCN(C)CCCCn1ccnc1)CC2 | – | – | inactive | – | – | – | inactive | inactive
COc1cc2c(cc1OC)CC(=O)N(CCCN(C)CCc1csc3ccc(Br)cc13)CC2 | -17 | -50 | – | 0.34 | -41 | 1.2 | – | –
COc1ccc2c(CCN(C)CCCN3CCc4cc(OC)c(OC)cc4CC3=O)coc2c1 | -34 | -59 | – | 0.58 | -35 | 1.7 | – | –
COc1cc2c(cc1OC)CC(=O)N(CCCN(C)CCc1csc3cc(OC)c(OC)cc13)CC2 | -17 | -24 | – | 0.71 | -17 | 1.4 | – | –
COc1cc2c(cc1OC)CC(=O)N(CCCN(C)CCc1coc3ccccc13)CC2 | -39 | -54 | – | 0.72 | -39 | 1.4 | – | –
COc1cc2c(cc1OC)CC(=O)N(CCCN(C)Cc1ccccn1)CC2 | – | – | inactive | – | – | – | inactive | inactive

Structure (SMILES) | Delta HR (Rattus norvegicus [1]) [%] | Delta HR (Rattus norvegicus [2]) [%] | Delta MAP (Rattus norvegicus [3]) | Ratio (Rattus norvegicus [4]) | Delta MAP (Rattus norvegicus [5]) [%] | Selectivity (Rattus norvegicus [6]) | Delta HR (Rattus norvegicus [7]) | Delta HR (Rattus norvegicus [8])
COc1cc2c(cc1OC)CC(=O)N(CCCN(C)CCc1cc3ccccc3o1)CC2 | -45 | -67 | – | 0.67 | -39 | 1.7 | – | –
COc1cc2c(cc1OC)CC(=O)N(CCCN(C)CCc1cccs1)CC2 | -16 | -28 | – | 0.56 | -34 | 0.82 | – | –
COc1cc2c(cc1OC)CC(=O)N(CCCN(C)CCCCCc1cccs1)CC2 | -36 | -68 | – | 0.53 | -15 | 4.4 | – | –
COc1cc2c(cc1OC)CC(=O)N(CCCN(C)CCc1cccn1C)CC2 | -18 | -30 | – | 0.59 | -18 | 1.7 | – | –
COc1cc2c(cc1OC)CC(=O)N(CCCN(C)CCc1ccccn1)CC2 | -16 | -15 | inactive | 1.1 | – | – | – | –
COc1cc2c(cc1OC)CC(=O)N(CCCN(C)Cc1csc3ccccc13)CC2 | -7 | -18 | – | 0.4 | -27 | 0.66 | – | –
COc1cc2c(cc1OC)CC(=O)N(CCCN(C)CCc1coc3cccc(OC)c13)CC2 | -14 | -31 | – | 0.45 | -8 | 3.9 | – | –
COc1cc2c(cc1OC)CC(=O)N(CCCN(C)CCc1cn(C)c3ccccc13)CC2 | -37 | -50 | – | 0.74 | -22 | 2.3 | – | –
COc1cc2c(cc1OC)CC(=O)N(CCCN(C)CCc1csc3cc(O)ccc13)CC2 | -37 | -50 | – | 0.74 | -29 | 1.7 | – | –
COc1cc2c(cc1OC)CC(=O)N(CCCN(C)CCc1c[nH]c3ccccc13)CC2 | -36 | -50 | – | 0.73 | -23 | 2.2 | – | –
COc1cc2c(cc1OC)CC(=O)N(CCCN(C)CCCc1cccs1)CC2 | -19 | -40 | – | 0.48 | -20 | 2 | – | –
COc1cc2c(cc1OC)CC(=O)N(CCCN(C)CCc1c[nH]c3ccc(Br)cc13)CC2 | -27 | -33 | – | 0.82 | -34 | 0.98 | – | –
COc1cc2c(cc1OC)CC(=O)N(CCCN(C)CCCCc1cccs1)CC2 | -24 | -61 | – | 0.39 | -2 | 2.3 | – | –
COc1cc2c(cc1OC)CC(=O)N(CCCN(C)CCc1cc(C)sc1C)CC2 | -40 | -61 | – | 0.65 | -36 | 1.7 | – | –
COc1cc2c(cc1OC)CC(=O)N(CCCN(C)CCCc1c[nH]c3ccccc13)CC2 | -47 | -62 | – | 0.76 | -34 | 1.8 | – | –
COc1cc2c(cc1OC)CC(=O)N(CCCN(C)CCc1cccnc1)CC2 | -18 | -12 | – | 1.5 | -11 | 1.1 | – | –
COc1ccc2[nH]cc(CCN(C)CCCN3CCc4cc(OC)c(OC)cc4CC3=O)c2c1 | -29 | -32 | – | 0.92 | -18 | 1.8 | – | –
COc1cc2c(cc1OC)CC(=O)N(CCCN(C)CCCc1csc3ccccc13)CC2 | -45 | -65 | – | 0.69 | -46 | 1.4 | – | –
COc1cc2c(cc1OC)CC(=O)N(CCCN(C)CCc1c[nH]c3ccc(O)cc13)CC2 | -24 | -49 | – | 0.49 | -27 | 1.8 | – | –
COc1ccc(CCN(C)CCCN2CCc3cc(OC)c(OC)cc3CC2=O)cc1OC [ZATEBRADINE] | -46 | -56 | – | 0.83 | -21 | 2.6 | – | –
